A selection: hits, their analogues and other compounds. The true share with any hit is near 2%.
CCR6 antag: CCR6 (human) receptor antagonism; P51684; AID 493098; inhibition, % at 20 µM; CHO-K1 CCR6 PathHunter beta-arrestin, luminescence, CCL20-stimulated; 0.49% of 340,000 active;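 active = compounds whose inhibition of the agonist-driven luminescence signal at 20 µM reaches about 50%, limit read from the data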;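 also: cells stimulated with CCL20 at 14 nM final; plate controls were DMSO with CCL20 for no effect and DMSO without agonist for full effect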
APJ agonist: agonists of human APJ apelin receptor | CHO-K1 APJ PathHunter beta-arrestin, luminescence; 0% DMSO wells, 100% apelin | P35414 | AID 2520 | activation, % at 20 µM | 0.11% of 330,000 active;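 active = activation more than six SD over the plate average, tested at 20 µM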;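 also: 0% = DMSO alone and 100% = apelin-13 at 10 nM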
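Assay system: CHO-K1 APJ beta-arrestin complementation cell line / Compound: single test compound dose, 20 µM final, 1% DMSO / Times: overnight seeding, 90 min compound at 25 °C, 1 h detection / Technique: beta-gal luminescence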
APJ antagonist: blocks the human apelin receptor APJ; AID 2521; CHO-K1 APJ beta-arrestin complementation, luminescence; P35414; 0.32% of 330,000 active; inhibition, % at 20 µM;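 active = inhibition above about 40% at 20 µM, limit read from the data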;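 also: cells challenged with 10 nM apelin-13 agonist together with compound; plate controls were apelin-13 plus DMSO wells for no effect and DMSO wells lacking apelin-13 for full effect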
GAA850 FXN act: frataxin GAA850 promoter activation. activation, % at 6 µM. 0.56% of 360,000 active. HEK293 lucGAA850 FXN promoter luciferase reporter, 24 h; percent of 10 µM SAHA response. AID 540364;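 active = activation above the average of all compounds screened plus 3 SD, cutoff fixed separately per campaign, cut at about 7.5% in these data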;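 also: 0% = DMSO wells and 100% = 10 µM SAHA wells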
EBI2 block: antagonists of human EBI2 receptor; EBI2 beta-arrestin recruitment, luminescence, 7a,25-OHC stimulated; inhibition, % at 5 µM; 0.81% of 360,000 active; AID 651636; in the data active = inhibition above about 38%;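 also: enzyme fragment complementation signal reports receptor beta-arrestin coupling in cells; 0% = agonist plus DMSO wells and 100% = wells without agonist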
Target sequence (P32249 whole entry, looked up, the tested form may be a part): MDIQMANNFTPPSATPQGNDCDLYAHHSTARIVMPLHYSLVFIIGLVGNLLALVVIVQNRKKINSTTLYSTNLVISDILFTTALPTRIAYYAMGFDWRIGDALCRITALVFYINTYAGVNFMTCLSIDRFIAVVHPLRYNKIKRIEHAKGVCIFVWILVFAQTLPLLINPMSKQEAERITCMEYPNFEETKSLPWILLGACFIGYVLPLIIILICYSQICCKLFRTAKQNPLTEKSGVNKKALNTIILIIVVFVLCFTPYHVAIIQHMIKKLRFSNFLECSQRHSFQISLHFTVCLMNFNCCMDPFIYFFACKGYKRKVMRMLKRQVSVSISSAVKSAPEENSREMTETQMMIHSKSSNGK
CXCR6 block: inhibitors of human CXCR6 receptor; O00574; CHO-K1 PathHunter CXCR6 beta-arrestin, luminescence; inhibition, % at 20 µM; 0.36% of 360,000 active; AID 602244; in the data active = inhibition above about 34%, passing the limit was not always enough;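 also: antagonist mode with CXCL16 agonist at 10 nM final; 0% = 10 nM CXCL16 with DMSO and 100% = unstimulated wells without agonist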
EBI2 conf: confirmation of human EBI2 receptor antagonists; 29% of 2,400 active; EBI2 beta-arrestin luminescence, 7a,25-OHC antagonism; inhibition, % at 5 µM; shares compounds with EBI2 block;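 active = inhibition of at least 50%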
EBI2 ag: activates EBI2, counter-screen for EBI2 antagonists | shares compounds with EBI2 block | EBI2-expressing cells, agonist mode, luminescence, 60 min; 0% vehicle, 100% 7α,25-dihydroxycholesterol control | activation, % at 5 µM | 2,400 tested, under 10 active | AID 652000;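 active = activation of at least 50%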
bGal counter: beta-galactosidase inhibition counter-screen; shares compounds with EBI2 block; purified beta-galactosidase, luminescent Galacton Star, 15 min; inhibition, % at 5 µM; 1% of 2,400 active;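 active = replicate-average signal at least 3 plate SD below neutral wells, shown as high inhibition, flagging enzyme-inhibiting false positives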;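 also: 0% = DMSO wells with enzyme and 100% = wells lacking enzyme; higher means stronger loss of beta-gal luminescence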
The depositor's hits bear a star; x = no result shown; ! = not active in a repeat.

SMILES	CCR6 antag	APJ agonist	APJ antagonist	GAA850 FXN act	EBI2 block	CXCR6 block	EBI2 conf	EBI2 ag	bGal counter
Cc1ccc(N2CCN(C(=O)c3cc(-c4ccc(F)cc4)[nH]c3C)CC2C)cc1 (centres undefined)	-16	-1	-23	0	53*	8	33	1	6
COc1ccccc1C(=O)C1CCCN(C(=O)CCn2cnnn2)C1 (centres undefined)	2	-2	9	3	-5	1	x	x	x
Cc1ccc(CNC(=O)C2CCC(CNS(=O)(=O)c3cccs3)CC2)cc1 (centres undefined)	4	-2	14	4	66*	9	28	-1	-9
COc1ccc(NC(=O)C2(C)Cc3c(-c4cccc(C(N)=O)c4)ccnc3O2)cn1 (centres undefined)	x	x	x	-4	-8	-1	x	x	x
CCOc1ccc(N(Cc2ccc(C(=O)O)cc2)S(=O)(=O)c2ccc(C)cc2)cc1	6	0	-5	1	-11	-3	x	x	x
CCOc1ccc(C2=CC(=O)C[C@H](c3ccc(OC)cc3)C2)cc1	3	-1	-5	5	77*	-4	48	-1	-7
COC(=O)[C@]1(Cc2ccccc2)N[C@H](CN(C)C(=O)Nc2ccc(F)cc2)[C@@H]2C(=O)N(Cc3ccccc3)C(=O)[C@@H]21	4	-3	10	-7	9	9	x	x	x
CCCCNc1c(-c2ccc(-c3ccc(C(C)=O)cc3)c(OC)c2)nc2cc(C)ccn12	18	2	-4	-1	67*	14	52*	1	6
CCOc1ccc(-n2c(-c3ccco3)nc3c(cnn3-c3ccc(C)cc3)c2=O)cc1	6	-1	-8	1	47*	10	19	1	6
CC[C@]12c3[nH]c4ccccc4c3CCN1C(=O)C(CC(=O)NC/C=C(\C)CCC=C(C)C)C[C@@H]2C(=O)N1CCN(C(=O)c2ccco2)CC1 (some centres undefined)	13	-4	1	-7	29	13	x	x	x
CC1(C(=O)NS(=O)(=O)c2ccc(C#N)cc2)CCN1C(=O)C1(c2ccccc2)CCCC1 (centres undefined)	x	x	x	-1	-6	4	x	x	x
CCOc1ccccc1N1CCN(C(=O)c2cc3c(C)cc(C)cc3[nH]2)CC1	-1	-2	-3	2	52*	-7	35	0	10
COC(=O)/C=C1\C(=O)N(c2nc3ccc(OC)cc3s2)C(=S)N1c1ccc(F)cc1	x	-3	9	x	x	x	x	x	x
CC1CCN(C(=O)CNC(=O)c2ccc(Br)o2)CC1	14	-1	-4	4	-3	8	x	x	x
COc1ccc(C(=O)C2CCN(C(=S)NCC3CCCO3)CC2)cc1 (centres undefined)	7	-1	5	-1	61*	-7	26	1	5
COc1ccc(-n2c(C)cc(C(=O)CN3C(=O)c4ccccc4C3=O)c2C)cc1	13	-1	6	4	16	6	x	x	x
O=C(COc1ccccc1Br)NCc1ccco1	4	-2	-1	2	-3	-5	x	x	x
N#C/C(=C\c1ccc(Cl)c([N+](=O)[O-])c1)c1ccccn1	-5	5	-7	0	53*	-13	58*	3	0
C=CCn1c(SCc2ccc(C(=O)Nc3ccccc3)cc2)nnc1-c1ccccc1	1	-5	-30	2	49*	5	15	1	10
CCOc1ccc(-c2nc(N)nc(C)c2-c2ccc(Cl)cc2)c(O)c1	-3	-2	-6	0	55*	-6	35	0	0
c1ccc(OCCNc2nc(NCC3CC3)nc3cc(-c4ccccc4)sc23)cc1	x	x	x	-1	68*	20	62*	-1	-10
COc1ccc(OCC(=O)N/N=C(\C)c2ccc(-n3ccnc3)cc2)cc1	-18	-1	-8	-1	-7	-3	x	x	x
COc1ccccc1N1CCN(C(=O)c2cc3cc(F)ccc3[nH]2)CC1	0	-2	11	0	87*	-6	58*	2	4
CCN(CC(=O)Nc1ccc(NC(C)=O)cc1)C(=O)c1ccc(Sc2nncn2C)c([N+](=O)[O-])c1	x	x	x	-1	-9	1	x	x	x
COc1ccc(CCNC(=O)CSc2cn(Cc3cccc(C)c3)c3ccccc23)cc1OC	30	-7	7	-3	55*	22	29	-1	-9
SMILES	CCR6 antag	APJ agonist	APJ antagonist	GAA850 FXN act	EBI2 block	CXCR6 block	EBI2 conf	EBI2 ag	bGal counter
Cc1ccc(S(=O)(=O)N2C[C@@H]3[C@H]4CC[C@H](C4)[C@@H]3[C@@H](C)[C@@H]2c2ccn([Si](C(C)C)(C(C)C)C(C)C)c2)cc1	15	x	x	0	1	4	x	x	x
COc1ccc(OC)c(NC(=O)CN(c2ccc(C)cc2)S(=O)(=O)c2c(C)noc2C)c1	19	-3	11	-2	48*	0	15	-1	-9
COC(C[C@@H]1O[C@H]1[C@H](O)[C@@H](C)OCc1ccccc1)OC	x	1	11	x	x	x	x	x	x
CCOc1ccc(S(=O)(=O)c2c(C(=O)c3ccc(C)cc3)cnc3cc4c(cc23)OCCO4)cc1	4	-5	-3	3	47*	10	14	1	8
CN1CCC2CC1c1cc(-c3ccc(C(F)(F)F)cc3)ccc12 (centres undefined)	7	x	x	-1	3	-4	x	x	x
CCOC(=O)[C@]12CCC=C1N(Cc1cccc3ccccc13)C(=O)[C@H](CC(=O)NCCCOC)C2	x	x	x	x	-4	-1	x	x	x
CCOC(=O)C1CCN(C(=O)c2cc3cc4ccc(C)cc4nc3o2)CC1	12	0	-7	4	43	7	x	x	x
Cn1c(CCCNC(=O)c2ccco2)nc2ccccc21	3	x	x	0	2	-3	x	x	x
CCOC(=O)c1[nH]c2ccc(OCC)cc2c1CCCN1C(=O)c2ccccc2C1=O	20	-2	2	0	46*	4	45	0	8
COc1cc(SC)ccc1C(=O)N1CCN(S(=O)(=O)/C=C/c2ccccc2)CC1	5	-3	-4	2	65*	-4	24	-2	-10
COc1cccc(NC(=O)Cn2c3ccc(F)cc3c3nc4n(c(=O)c32)CCCS4)c1	1	1	-8	-8	92*	10	72*	1	7
O=C(/C=C/c1ccco1)N(Cc1cccc(F)c1)C1CCS(=O)(=O)C1 (centres undefined)	6	-3	16	1	-3	-4	x	x	x
